{"source": "ChEMBL document CHEMBL1649302", "about": "“New small-molecule inhibitor class targeting human immunodeficiency virus type 1 virion maturation” (Antimicrob Agents Chemother, 2009)", "key": {"[1]": {"test": "Therapeutic index, ratio of CC50 for human PBMC to EC50 for HIV1 92BR004 infected in human PBMC", "conditions": "read-out: TI", "in_short": "(§1)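 TI was the mean PBMC CC50 divided by the mean EC50 from the 7-day PBMC reverse transcriptase assay.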"}, "[2]": {"test": "Therapeutic index, ratio of CC50 for human PBMC to EC50 for HIV1 92BR014 infected in human PBMC", "conditions": "read-out: TI", "in_short": "(§2)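 PHA-stimulated (4 μg/ml, 48 to 72 h) PBMCs pooled from at least two seronegative donors, kept with 20 U/ml IL-2, plated at 5 × 10⁴ cells/well. Infected with clinical isolate (final MOI ≅0.1) alongside nine compound concentrations in triplicate wells, 7 days. Supernatant reverse transcriptase activity measured. TI is mean PBMC CC50 divided by mean EC50.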"}, "[3]": {"test": "Therapeutic index, ratio of CC50 for human MT2 cells to EC50 for HIV1 92HT594 infected in human MT2 cells", "format": "cell-based", "conditions": "read-out: TI", "in_short": "(§3)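 TI was the mean CC50 (XTT, uninfected MT-2) divided by the mean EC50, determined for each cell line in each experiment.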"}, "[4]": {"tested_on": "Human immunodeficiency virus 1", "test": "Antiviral activity HIV1 92RW009 infected in human PBMC after 7 days by scintillation counting", "format": "functional, organism-based", "conditions": "Human immunodeficiency virus 1, 92RW009, 168 h", "in_short": "(§4)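 PBMCs came from buffy coats pooled from 3–4 seronegative donors, were PHA-stimulated (1.5 μg/ml, 3 days) and frozen. Thawed cells were infected 1 h at 37°C with virus input set by TCID50, then pelleted and resuspended in IL-2 (10 ng/ml). They were plated at 4 × 10⁵ cells/ml onto compounds for 7 days at 37°C. Supernatant RT activity was measured by Quan-T-RT scintillation assay.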"}, "[5]": {"tested_on": "Human immunodeficiency virus 1", "test": "Antiviral activity HIV1 91US056 infected in human PBMC after 7 days by scintillation counting", "format": "functional, organism-based", "conditions": "Human immunodeficiency virus 1, 91US056, 168 h", "in_short": "(§5)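 Fresh PBMCs from HIV/HBV-seronegative donors were PHA-stimulated (4 μg/ml, 48–72 h) and kept with IL-2 (20 U/ml), with at least two donors pooled. Cells were seeded at 5 × 10⁴/well and infected (final MOI ≅0.1) with nine compound concentrations in triplicate wells. After 7 days, reverse transcriptase activity was measured in cell-free supernatant.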"}, "[6]": {"test": "Therapeutic index, ratio of CC50 for human PBMC to EC50 for HIV1 92TH026 infected in human PBMC", "conditions": "read-out: TI", "in_short": "as §2"}, "[7]": {"test": "Therapeutic index, ratio of CC50 for human PBMC to EC50 for HIV1 92BR017 infected in human PBMC", "conditions": "read-out: TI", "in_short": "(§6)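 Frozen PHA-stimulated (1.5 μg/ml, 3 days) buffy-coat PBMCs pooled from three or four seronegative donors. Infected with a TCID50-based virus input per 10⁶ cells for 1 h at 37°C, then pelleted and resuspended in 10 ng/ml IL-2. Plated at 4 × 10⁵ cells/ml on compound dilutions for 7 days at 37°C. Supernatant RT measured by Quan-T-RT. TI is mean CC50 divided by mean EC50.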"}, "[8]": {"test": "Therapeutic index, ratio of CC50 for human PBMC to EC50 for HIV1 92HT599 infected in human PBMC", "conditions": "read-out: TI", "in_short": "as §6"}, "[9]": {"test": "Therapeutic index, ratio of CC50 for human PM1 cells to EC50 for HIV1 NL4-3 infected in human PM1 cells", "format": "cell-based", "conditions": "read-out: TI", "in_short": "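PM1 cells infected at MOI 0.16 for 2 h, washed, then seeded at 1 × 10⁴ cells/well on half-log compound dilutions. After 5 days, supernatant p24 antigen was quantified by ELISA kit. EC50 is the concentration halving p24 versus infected untreated cells. CC50 was measured in PM1 cells by XTT formazan at 450 nm. TI is CC50 divided by EC50.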"}, "[10]": {"tested_on": "Human immunodeficiency virus 1", "test": "Antiviral activity HIV1 92BR030 infected in human PBMC after 7 days by scintillation counting", "format": "functional, organism-based", "conditions": "Human immunodeficiency virus 1, 92BR030, 168 h", "in_short": "as §5"}, "[11]": {"test": "Therapeutic index, ratio of CC50 for human PBMC to EC50 for HIV1 93TH074 infected in human PBMC", "conditions": "read-out: TI", "in_short": "as §6"}, "[12]": {"tested_on": "Human immunodeficiency virus 1", "test": "Antiviral activity HIV1 92BR004 infected in human PBMC after 7 days by scintillation counting", "format": "functional, organism-based", "conditions": "Human immunodeficiency virus 1, 92BR004, 168 h", "in_short": "as §4"}, "[13]": {"test": "Therapeutic index, ratio of CC50 for human PBMC to EC50 for HIV1 92US076 infected in human PBMC", "conditions": "read-out: TI", "in_short": "as §2"}, "[14]": {"tested_on": "Human immunodeficiency virus 1", "test": "Antiviral activity against HIV1 NL4-3 infected in human MT2 cells assessed as protection against virus-induced cytopathogenicity after 6 days by XTT assay", "format": "functional, organism-based", "conditions": "Human immunodeficiency virus 1, NL4-3, MT2, 144 h", "in_short": "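Host cells were infected with NL4-3 or IIIB (MOI 0.08) or RF (MOI 0.025–0.819) and seeded at 2 × 10⁴/well onto half-log compound dilutions. After 6 days, XTT/PMS was added for 4 h and formazan was read at 450 nm. EC50 was the concentration giving 50% of the formazan of uninfected, compound-free cells.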"}, "[15]": {"test": "Therapeutic index, ratio of CC50 for human PBMC to EC50 for HIV1 92US660 infected in human PBMC", "conditions": "read-out: TI", "in_short": "as §2"}, "[16]": {"tested_on": "Human immunodeficiency virus 1", "test": "Antiviral activity HIV1 98IN022 infected in human PBMC after 7 days by scintillation counting", "format": "functional, organism-based", "conditions": "Human immunodeficiency virus 1, 98IN022, 168 h", "in_short": "as §4"}, "[17]": {"tested_on": "Human immunodeficiency virus 1", "test": "Antiviral activity HIV1 93BR021 infected in human PBMC after 7 days by scintillation counting", "format": "functional, organism-based", "conditions": "Human immunodeficiency virus 1, 93BR021, 168 h", "in_short": "as §5"}, "[18]": {"test": "Therapeutic index, ratio of CC50 for human MT2 cells to EC50 for HIV1 3B infected in human MT2 cells", "format": "cell-based", "conditions": "read-out: TI", "in_short": "as §3"}, "[19]": {"test": "Cytotoxicity against human PM1 cells after 5 days by XTT assay", "format": "cell-based", "in_short": "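CC50 in uninfected PM1 cells was measured by the XTT dye-reduction method: XTT/PMS for 4 h, absorbance at 450 nm, 50% of compound-free formazan.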"}, "[20]": {"tested_on": "Human immunodeficiency virus 1", "test": "Antiviral activity against HIV1 assessed as inhibition of virion maturation-associated CA/SP1 processing at 2 times EC90", "format": "functional, organism-based"}, "[21]": {"test": "Therapeutic index, ratio of CC50 for human PBMC to EC50 for HIV1 NL4-3 infected in human PBMC", "conditions": "read-out: TI", "in_short": "as §6"}, "[22]": {"test": "Therapeutic index, ratio of CC50 for human PBMC to EC50 for HIV1 96USHIPS7 infected in human PBMC", "conditions": "read-out: TI", "in_short": "as §2"}, "[23]": {"tested_on": "Human immunodeficiency virus 1", "test": "Antiviral activity HIV1 93BR029 infected in human PBMC after 7 days by scintillation counting", "format": "functional, organism-based", "conditions": "Human immunodeficiency virus 1, 93BR029, 168 h", "in_short": "as §4"}, "[24]": {"tested_on": "Human immunodeficiency virus 1", "test": "Antiviral activity against HIV1 Ba-L infected in human PM1 cells assessed as inhibition of viral p24 antigen production after 5 days", "format": "functional, organism-based", "conditions": "Human immunodeficiency virus 1, Ba-L, PM1, 120 h", "in_short": "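PM1 cells (NL4-3, Ba-L) or MT-2 cells (92HT594, 92HT599) were infected at MOI 0.16 for 2 h and washed. They were plated at 1 × 10⁴ cells/well (2 × 10⁵/ml) onto half-log compound dilutions. Supernatant p24 was quantified by ELISA at day 5. EC50 was the concentration giving a 50% decrease versus infected, compound-free cells.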"}, "[25]": {"test": "Therapeutic index, ratio of CC50 for human PBMC to EC50 for HIV1 91US056 infected in human PBMC", "conditions": "read-out: TI", "in_short": "as §1"}}, "note": "Active and inactive are the calls of the source. The calls are words filed in the database; no cut-off is given here."}
{"smiles": "CC(C)(C)c1ccc(C(Cn2cccc(C(F)(F)F)c2=O)NC2Cc3ccccc3C2)cc1", "note": "(stereo not given)", "values": [{"measurement": "selectivity ratio", "setting": "[1]", "value": 52}, {"measurement": "selectivity ratio", "setting": "[2]", "value": 2}, {"measurement": "selectivity ratio", "setting": "[3]", "value": 79}, {"measurement": "EC50", "setting": "[4]", "value": 1.4, "unit": "µM"}, {"measurement": "EC50", "setting": "[5]", "value": "> 17", "unit": "µM"}, {"measurement": "selectivity ratio", "setting": "[6]", "value": "< 1"}, {"measurement": "selectivity ratio", "setting": "[7]", "value": 142}, {"measurement": "selectivity ratio", "setting": "[8]", "value": 12}, {"measurement": "selectivity ratio", "setting": "[9]", "value": 633}, {"measurement": "EC50", "setting": "[10]", "value": "> 17", "unit": "µM"}, {"measurement": "selectivity ratio", "setting": "[11]", "value": 142}, {"measurement": "EC50", "setting": "[12]", "value": 0.33, "unit": "µM"}, {"measurement": "selectivity ratio", "setting": "[13]", "value": 2430}, {"measurement": "EC50", "setting": "[14]", "value": 0.36, "unit": "µM"}, {"measurement": "selectivity ratio", "setting": "[15]", "value": 1}, {"measurement": "EC50", "setting": "[16]", "value": 1.3, "unit": "µM"}, {"measurement": "EC50", "setting": "[17]", "value": 0.04, "unit": "µM"}, {"measurement": "selectivity ratio", "setting": "[18]", "value": 1120}, {"measurement": "CC50 at 120 h", "setting": "[19]", "value": 19, "unit": "µM"}, {"measurement": "inhibition", "setting": "[20]", "value": "Active"}, {"measurement": "selectivity ratio", "setting": "[21]", "value": 155}, {"measurement": "selectivity ratio", "setting": "[22]", "value": "< 1"}, {"measurement": "EC50", "setting": "[23]", "value": 0.57, "unit": "µM"}, {"measurement": "EC50", "setting": "[24]", "value": 5.3, "unit": "µM"}, {"measurement": "selectivity ratio", "setting": "[25]", "value": "< 1"}]}
